# IDE act – human IDE activators in live cells, primary screen, fluorescence polarization, HEK cells, FAbeta-B substrate. FAbeta-B cleavage; 0% vehicle, 100% cell-free pure enzyme wells. hit rate 0.073% among 340,000. activation, % at 5.96 µM;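 active = activation above the mean of all tested compounds plus 3 SD, set per screening campaign, cut at about 17% in these data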
# PREPL inhibitor – PREPL enzyme inhibitors, primary screen, biochemical, fluorescence polarization; Prolyl endopeptidase-like (Homo sapiens), Q4J6C6; recombinant PREPL, fluorescence polarization activity-based probe; inhibition, % at 5.96 µM; hit rate 0.68% among 320,000;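 note: 0% = enzyme with DMSO and 100% = wells lacking enzyme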
# ARFGAP1 inh – inhibitors of rat ARFGAP1 GAP activity, primary screen, biochemical, fluorescence polarization, GDP tracer; ADP-ribosylation factor GTPase-activating protein 1 (Rattus norvegicus), Q62848; Arfgap1-stimulated ARF1 GTP hydrolysis, GDP FP detection; inhibition, % at 16.5 µM; hit rate 0.26% among 360,000; AID 651572, 2012;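 active = inhibition above a per-plate limit, mean inhibition of low control wells plus 3 SD, cut at about 25% in these data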;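 note: 0% = DMSO wells with enzyme and 100% = wells lacking Arfgap1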
#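 system = rat Arfgap1 catalytic domain, aa 1-136 | technique = FP, GDP Alexa 633 tracer displaced from anti-GDP antibody, 620/688 nm | compound = one concentration, 16.5 µM, DMSO 1.26% | medium = HEPES-based buffer, pH 7.5 | timing = compound-enzyme preincubation 20 min, reaction 120 min, detection 60 min, 25 °C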
# ASAP1 inh – inhibitors of human ASAP1 ArfGAP activity, primary screen, biochemical, fluorescence polarization. Arf-GAP with SH3 domain, ANK repeat and PH domain-containing protein 1 (Homo sapiens), …. ASAP1-stimulated ARF1 GTP hydrolysis, GDP FP detection. inhibition, % at 16.5 µM. hit rate 0.19% among 360,000. AID 624377, 2012; in the data active = inhibition above about 25%;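 note: 0% = vehicle with enzyme and substrate and 100% = no enzyme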
# Target sequence (Q9ULH1 325-724 limits assumed): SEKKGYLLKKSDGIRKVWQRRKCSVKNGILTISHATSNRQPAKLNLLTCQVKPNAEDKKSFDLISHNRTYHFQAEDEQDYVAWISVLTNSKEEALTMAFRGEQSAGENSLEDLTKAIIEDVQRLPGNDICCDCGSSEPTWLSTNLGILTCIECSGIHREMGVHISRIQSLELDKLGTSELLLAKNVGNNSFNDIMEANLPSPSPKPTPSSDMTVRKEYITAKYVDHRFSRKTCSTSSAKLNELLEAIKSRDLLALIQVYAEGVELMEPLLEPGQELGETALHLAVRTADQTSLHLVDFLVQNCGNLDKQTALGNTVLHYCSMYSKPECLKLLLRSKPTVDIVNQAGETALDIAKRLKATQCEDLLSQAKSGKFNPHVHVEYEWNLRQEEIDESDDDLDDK
# IDE cell inh – human IDE inhibitors in live cells, primary screen, fluorescence polarization, HEK cells, FAbetaB substrate. hit rate 0.41% among 320,000. Insulin-degrading enzyme (Homo sapiens), P14735. inhibition, % at 5.59 µM. FAbetaB cleavage;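 active = percent inhibition above the average of all tested compounds plus 3 SD, set per screening campaign, cut at about 16% in these data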;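 note: IDE supplied by intact live HEK cells; FP after avidin binding of uncleaved biotin substrate so inhibition keeps polarization high; 0% = DMSO wells and 100% = 60 µM reference IDE inhibitor Ii1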
# PREPL inh cf – human PREPL enzyme inhibitors, confirmation, biochemical, fluorescence polarization. recombinant PREPL, fluorescence polarization activity probe. AID 2803, 2010. shares compounds with PREPL inhibitor. hit rate 67% among 2,000. inhibition, % at 5.96 µM;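 note: 0% = protein with DMSO and 100% = wells lacking protein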
# Numbers without * were called inactive; · = not tested or not shown. Compounds with a hit are over-represented: about 1.2% of the library has one in this group of screens. Cut-off read from the data, not from the text of the source, unless noted: active = inhibition above about 43%; inactive = the rest.
SMILES,IDE act,PREPL inhibitor,ARFGAP1 inh,ASAP1 inh,IDE cell inh,PREPL inh cf
Nc1[nH]n2c(=O)c3c(nc2c1N=Nc1ccc(Cl)cc1)CCCC3,3,51*,-5,15,4,68*
Fc1ccc(N2CCN(c3cnc4ccccc4n3)CC2)cc1,-4,45*,13,-12,3,39
CC(C)(C)NC(=O)CN(CCN1CCOCC1)C(=O)CNS(=O)(=O)c1ccccc1,4,1,-12,-9,2,·
COc1cc(/C=N/n2c(C)n[nH]c2=S)ccc1OCc1ccc(F)cc1,-10,50*,-5,6,1,42
O=C(/C=C/c1cccs1)Nc1ccc(N2CCOCC2)c(S(=O)(=O)Nc2ccccc2Cl)c1,4,1,4,8,-2,·
CN1CCN(c2ccc(NC(=O)COc3cccc4ccccc34)cc2)CC1,5,55*,7,-3,6,57*
COc1ccc2cc(-c3cc(C(=O)OCC(=O)NC4CCS(=O)(=O)C4)c4ccccc4n3)ccc2c1 (configuration not stated),4,46*,7,-5,1,37
N#Cc1nc(COc2ccc(-c3ccccc3)cc2)oc1NCCCN1CCOCC1,-9,45*,12,-13,14,41
O=C(C[n+]1ccc(Cc2ccccc2)cc1)Nc1ccc([N+](=O)[O-])cc1Cl,-10,56*,-8,-20,-5,29
Cc1occc1-c1nnc(SCc2nc3ccccc3c(=O)n2CC#N)n1C,-4,43*,1,6,3,40
Cc1ccc(S(=O)(=O)Nc2cc(C)cn(Cc3ccc(F)cc3)c2=O)cc1,-2,4,-1,-4,4,·
CC1CCN(Cc2c(O)ccc3c(=O)c(-c4nc5ccccc5s4)c(N)oc23)CC1,3,44*,4,-1,1,39
COc1ccc(-c2cn[nH]c2-c2ccc(OCc3ccccc3)cc2O)cc1,7,19,13,11,0,·
COc1cc2c(C#N)c(N3CCCCC3)nc(N)c2c(N)n1,-3,36,8,10,3,·
COc1cc(/C=N/NC(N)=S)ccc1OC(=O)c1ccc(C)cc1,-1,41,-11,7,10,·
COc1ccc(-c2cn3c(C)c(C(=O)N4CCc5ccccc5C4)sc3n2)cc1,5,50*,·,·,5,40
O=C(C1=C[C@@H](c2ccccc2)C[C@@H](OCc2ccc(CO)cc2)O1)N1CCN(Cc2ccc3c(c2)OCO3)CC1,-1,51*,4,5,5,56*
O=c1cc(CN2CCc3ccccc32)nc2sccn12,2,5,2,-11,4,·
COc1ccc(C)cc1Nc1n[n+](-c2ccccc2)c(-c2c(OC)ccc3ccccc23)s1,7,51*,3,-2,-3,40
COc1ccccc1CN1C[C@@H]2C[C@@H](c3ccc(C)cc3)N3CCC[C@@]23C1=O,-2,-4,-8,-6,1,·
CCN1CCN(c2cc(N3CCN(C(=O)c4ccco4)CC3)c3c4c(onc24)-c2ccccc2C3=O)CC1,1,70*,·,·,5,68*
CC(C)C[C@@H]1CN=C(N)N1C[C@@H]1CCCN1C[C@H](C)N1C[C@@H](Cc2ccccc2)N(CCc2ccc(Cl)c(Cl)c2)C1=N,9,45*,·,·,3,38
Cn1c(N2CCOCC2)nc2c1c(=O)n(Cc1ccc(Cl)c(Cl)c1)c(=O)n2C,0,44*,-3,-8,-4,26
O=C(NCc1ccccc1)C1=C[C@H](c2coc3ccccc3c2=O)C[C@H](OCc2ccc(CO)cc2)O1,0,11,15,-11,-1,·
